Screening results (PubChem)
Hck Nef HTS = blocks Nef-activated human Hck kinase; P08631; Recombinant Hck-YEEI plus Nef, Z-Lyte FRET kinase assay; inhibition, % at 20 µM; 220,000 tested, 0.68% active; AID 463187;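 active = Hck-Nef kinase inhibition above about 50%, limit read from the data; inactive = inhibition below that limit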;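 note: 0% = DMSO with Hck plus Nef and 100% = Hck alone without Nef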
Target sequence (P08631 whole entry, looked up): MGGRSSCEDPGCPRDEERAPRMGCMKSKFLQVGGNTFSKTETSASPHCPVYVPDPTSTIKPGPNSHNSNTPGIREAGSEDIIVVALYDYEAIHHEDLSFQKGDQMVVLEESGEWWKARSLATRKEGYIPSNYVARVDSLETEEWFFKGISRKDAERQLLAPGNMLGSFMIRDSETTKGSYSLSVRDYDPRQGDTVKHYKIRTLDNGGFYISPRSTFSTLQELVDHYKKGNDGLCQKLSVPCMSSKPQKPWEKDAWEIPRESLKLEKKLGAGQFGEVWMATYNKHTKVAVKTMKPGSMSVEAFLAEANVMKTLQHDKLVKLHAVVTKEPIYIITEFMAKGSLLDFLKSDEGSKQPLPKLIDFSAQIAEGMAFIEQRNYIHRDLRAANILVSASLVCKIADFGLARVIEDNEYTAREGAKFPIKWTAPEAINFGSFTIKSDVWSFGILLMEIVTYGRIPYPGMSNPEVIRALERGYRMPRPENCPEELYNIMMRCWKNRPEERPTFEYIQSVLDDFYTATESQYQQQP
Calb biofilm kill = mixture kills Candida albicans biofilm cells; C. albicans biofilm persisters + clotrimazole, fluorescence viability; primary screen in compound mixtures of four per well; inhibition, % at 7.6 µM; 120,000 tested, 0.02% active; AID 1242;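 active = inhibition above 30.3% in the primary screen of four-compound pools, then above 30% when the compound was retested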;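 note: compounds exposed to preformed 24 h biofilms for 48 h; 0% = untreated biofilm control and 100% = clotrimazole plus chlorhexidine kill blank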
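Incubation: 24 h biofilm formation, then 48 h compound exposure, 37 °C | Material: C. albicans biofilms | Buffer or medium: RPMI/MOPS medium, pH 7.0 | Measured by: 2-h Alamar Blue fluorescence, 535/590 nm excitation/emission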
Mcl1 Noxa PPI = Mcl-1/Noxa interaction inhibition | 220,000 tested, 1.5% active | inhibition, % at 21.7 µM | TR-FRET Mcl-1/Noxa peptide binding, 2 h | Q07820;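 active = compounds that cut the protein-peptide binding signal by more than 50% relative to plate controls in a single-dose test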;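 note: His-tagged Mcl-1 with rhodamine Noxa BH3 peptide and terbium anti-His antibody; 0% = Mcl-1 plus Noxa peptide wells and 100% = peptide-only wells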
Mcl-1 Bim block = disrupts Bim peptide binding to human Mcl-1. Q07820. Bead-based flow cytometry, Bim peptide-Mcl-1 binding. inhibition, % at 10 µM. 190,000 tested, 0.1% active. AID 1009; in the data active = inhibition above about 40%;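 note: 0% = no compound tracer wells and 100% = peptide blocker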
Mcl1-Bid inh = disrupts binding of human Mcl-1 to Bid peptide | AID 1021 | Q07820 | TR-FRET Mcl-1/Bid-Dy647 peptide binding, 1536-well | inhibition, % at 21.7 µM | 220,000 tested, 0.97% active;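 active = compounds that cut the binding signal by more than half at the single screening dose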;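 note: His-tagged Mcl-1 with europium anti-His antibody binding Bid BH3 peptide; 0% = Mcl-1 plus peptide wells and 100% = peptide-only wells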
14-3-3 Bad inh = disrupts binding of bovine 14-3-3 zeta to phospho-Bad peptide; P63103; TR-FRET 14-3-3zeta/Dy647-pBad peptide displacement, 1 h; inhibition, % at 21.7 µM; 220,000 tested, 0.71% active;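 active = inhibition above about 70%, limit read from the data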;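 note: 0% = full 14-3-3 plus peptide FRET controls and 100% = background without 14-3-3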
* = called active by the depositor; . = not tested or not shown; [ ] = remark or other dose. Sampled rows, rich in hits. Any-hit rate of the full collection: about 3.2%.

SMILES	Hck Nef HTS	Calb biofilm kill	Mcl1 Noxa PPI	Mcl-1 Bim block	Mcl1-Bid inh	14-3-3 Bad inh
O=C(Nc1ccc2oc(=O)ccc2c1)c1cc2ccccc2o1	-4	-3	-5	-12	14	10
O=C(O)c1cc(C(=O)O)cc(-c2ccc(/C=c3/sc4nc5ccccc5n4c3=O)o2)c1	17	2	54*	1	-32	51
COc1ccc2[nH]c(C)c(CCNC(=S)Nc3ccc(C)cc3)c2c1	25	15	6	-4	-39	-10
O=C1CCCC2=C1C(c1ccc(Cl)cc1)C1C(=O)c3ccccc3C1=N2 (stereo not drawn)	1	.	45	0	-31	13
O=C(CCN1CCc2ccccc2CC1)c1ccc2c(c1)OCCO2	0	.	34	0	1	-4
COc1ccccc1CC(=O)N(CCC#N)CCC#N	1	22	23	-12	-13	-3
Brc1cc(Cc2nnc(-c3ccccc3)o2)c(Br)s1	6	8	-14	.	-3	3
COc1ccc2nc(C)cc(SCC(=O)N/N=C/c3c(OC)ccc4ccccc34)c2c1	50	8	3	-12	64*	96*[fluorescence artefact?]
Cc1nc2c(C)cccc2cc1C(=O)N/N=C/c1ccc(C(=O)O)cc1	22	21	-6	1	-20	87*
Cc1cc2c(C)cc(=O)oc2c2c1NCCC2	97*	.	19	-1	-75	2
C=C(C)C(=O)Nc1ccc2c(c1)OCCOCCOCCO2	26	23	52*	.	-34	44
Cc1nc(NC(=O)c2ccco2)sc1-c1csc(Nc2ccc(Cl)cc2)n1	1	.	62*	-2	25	32
Cc1ccc2c(c1)C(=O)c1c(C(=O)O)cccc1-2	22	1	13	-1	0	-15
Cc1cc(C)n(-c2ccc(C(=O)NCCCN3CCOCC3)cc2)n1	28	9	23	1	0	6
Nc1[nH]n2c(=O)cc(-c3ccccc3)nc2c1N=Nc1ccc2c(c1)OCO2	31	6	60*	3	-57	-14
CCOc1cc(C=O)ccc1OS(=O)(=O)c1ccc(NC(C)=O)cc1	7	10	39	-1	52*	8
CCOC(=O)C1=C(C)N(c2ccc(C)cc2)C(=O)/C1=C\c1cccs1	1	.	52*	0	-45	-9
CCNc1nc(NCc2ccccc2)nc(SCC(=O)Nc2ccccc2)n1	0	16	10	-5	53*	13
Cc1nc(Nc2ccc3c(c2)OCCO3)c2oc3ccccc3c2n1	-24	.	30	0	9	73*
N#Cc1c(N2CCN(c3ccc(F)cc3)CC2)nc(N)c2c(N)nc3c(c12)CC(=O)N3C1CC1	45	10	55*	4	-6	-19
O=C(C1CCC1)N1CCN(Cc2ccccc2)CC1	5	.	-7	4	-39	12
O=C(O)CCCCCN1C(=O)/C(=C\c2ccc(-c3ccc(Cl)cc3)o2)SC1=S	47	15	105*	.	90*	71*
COc1ccc(/C=C/C(=O)Nc2ccncc2)cc1OC	19	-3	3	-1	-19	-4
CCNc1ccc2noc3c2c1C(=O)c1ccccc1-3	14	11	-239	2	88*	-14
COCCN(C(=S)Nc1cc(C)cc(C)c1)C(C)c1ccco1 (stereo not drawn)	7	20	-4	0	-37	-17
SMILES	Hck Nef HTS	Calb biofilm kill	Mcl1 Noxa PPI	Mcl-1 Bim block	Mcl1-Bid inh	14-3-3 Bad inh
O=C(N/N=C/c1coc2ccccc2c1=O)c1cn(-c2ccccc2)nc1-c1ccccc1	39	6	-41	10	-44	6
O=C(Nc1sc2c(c1C(=O)N1CCOCC1)CCCCC2)c1cccnc1	-9	5	-3	0	-14	0
CCN(CC)C(=O)C1CCCN(Cc2ccccc2)C1 (stereo not drawn)	-7	.	24	-4	45	80*
COc1cccc(C(=O)NCC(=O)N/N=C/c2ccc(OC(=O)c3cccs3)c(OC)c2)c1	3	-3	14	-4	-8	-5
Cc1cccc(NC(=O)CN(C)S(=O)(=O)c2cccc3nsnc23)c1C	0	.	-17	0	6	7
Cc1ccc(OCC(=O)N/N=C2/SCC(=O)N2Cc2ccccc2)cc1	1	19	12	-1	-17	-10
CC(OC(=O)c1ccc2c(=O)n3c(nc2c1)CCCCC3)C(=O)Nc1ccc(F)cc1Cl (stereo not drawn)	15	8	-87	0	64*	43
Oc1cccc(/C=N/NC(=S)Nc2cccnc2)c1O	4	6	66*	-7	-89	-7
Cc1cccc(CS(=O)(=O)Cc2ccc(C(=O)O)o2)c1	0	.	56*	-5	-2	8
O=S(=O)(c1ccc(F)cc1)N1CCC(N2CCN(c3ccccc3)CC2)CC1	-2	.	.	.	.	.
COc1ccccc1N1CCN(/N=C/c2cc(OC)c(O)c(OC)c2)CC1	2	13	54*	-7	-49	54
Nc1nonc1C(=O)NCCNC(=O)c1cccs1	14	.	-2	0	4	3
CC(C)Cn1nc(C(=O)OCC(=O)NCC(F)(F)F)c2ccccc2c1=O	16	11	6	-3	-15	5
COc1ccc(Nc2ncnc3c2oc2ccccc23)cc1	10	.	24	2	16	67
Cc1nn(CC(=O)Nc2ccc3c(c2)nc(CCN2CCCCC2)n3C)c(=O)c2ccccc12	3	.	20	-3	-20	-15
COc1ccc(Nc2nc(N)c([N+](=O)[O-])c(N3CCOCC3)n2)cc1	10	8	9	.	-12	-14
COc1ccc(NC(=O)c2ccc(Cl)nc2)cc1S(=O)(=O)N1CCCCC1	-8	-21	18	0	-40	91*
Cc1sc(NC(=O)CSc2nnc(-c3ccc(F)cc3)o2)c(C#N)c1C	6	.	12	0	59*	26
CCCCn1c(NC(C)=O)c(C#N)c2nc3ccccc3nc21	49	.	27	-1	14	15
O=C(NCc1ccco1)/C(=C/c1cccnc1)NC(=O)c1cccc(Br)c1	-1	.	-4	-1	-2	77*[fluorescence artefact?]
NC(=O)C1CCN(C(=O)c2ccc3c(=O)n(Cc4ccco4)c(SCC(=O)c4ccc(F)cc4)nc3c2)CC1	21	25	-12	0	-1	2
Cc1cccc(OC(=O)CCN2C(=O)C3C4C=CC(C5CC45)C3C2=O)c1C (stereo not drawn)	14	12	9	0	-3	14
Cc1cccc2sc(NC(=O)C3CCCO3)nc12 (stereo not drawn)	5	.	-5	0	3	7
N/C(=N\OC(=O)CC1CCCCC1)c1ccncc1	16	4	1	11	2	3
COc1ccc(/C=N/NC(=O)c2nc(Cl)c(Cl)c(N)c2Cl)cc1COc1ccc(F)cc1F	1	.	14	-3	-14	5
